Experiments:
[1] = folding enthalpy; higher = less favourable; fluorescence melt of hairpins on a sequencing array, two-state fit; conditions: sodium 0.088 M
How it was run: (§1)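 Melting temperature and folding enthalpy were obtained by bootstrapped two-state fitting. Fits used Cy3 fluorescence of library hairpins with annealed Cy3 and quencher oligos on a sequenced MiSeq flow cell, imaged in 50 mM Na-HEPES pH 8.0, 25 mM NaCl in 2.5 °C steps up to 60 °C and normalised to pre-quench Cy3 and control constructs. Four replicates were combined by inverse-variance weighting, and fitted temperatures were raised by 9.35 °C to match UV melts.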

[2] = melting temperature; fluorescence melt of hairpins on a sequencing array, two-state fit, raised by 9.35 °C to match UV melts; conditions: sodium 0.088 M
How it was run: as §1

Row | Sequence | folding enthalpy [1] [kcal/mol] | Tm [2] [°C]
1 | GATCTGGAGGCAGATC ((((((....)))))) | -31.1 | 48.1
2 | GATCTGGCACAGATC ((((((...)))))) | -38.8 | 58.4
3 | GATCTGGCACCAGATC ((((((....)))))) | -41.3 | 55.1
4 | GATCTGGCATCAGATC ((((((....)))))) | -46.2 | 54.6
5 | GATCTGGCCACAGATC ((((((....)))))) | -39.6 | 59.8
6 | GATCTGGCGACAGATC ((((((....)))))) | -44.1 | 55.8
7 | GATCTGGCGTCAGATC ((((((....)))))) | -31.8 | 50.9
8 | GATCTGGCTGCAGATC ((((((....)))))) | -36.3 | 50
9 | GATCTGGGAAACCAGACC (.(((((....))))).) | -16.1 | 38.5
10 | GATCTGGGAAACTGGATC ((((..(....)..)))) | -26.2 | 35.2
11 | GATCTGGGCGCAGATC ((((((....)))))) | -37.7 | 53.5
12 | GATCTGGGCTCAGATC ((((((....)))))) | -39.3 | 52.8
13 | GATCTGGTTCAGATC ((((((...)))))) | -36.5 | 49.9
14 | GATCTGGTTCCAGATC ((((((....)))))) | -47.1 | 53.5
15 | GATCTGTACTCAGATC ((((((....)))))) | -36.1 | 50.2
16 | GATCTGTCACCAGATC ((((((....)))))) | -39.4 | 49.4
17 | GATCTGTCAGCAGATC ((((((....)))))) | -40.7 | 51.7
18 | GATCTGTTACCAGATC ((((((....)))))) | -42.4 | 50.5
19 | GATCTGTTCACAGATC ((((((....)))))) | -35.1 | 56.9
20 | GATCTGTTCGCAGATC ((((((....)))))) | -47.6 | 53.4
21 | GATCTGTTGCCAGATC ((((((....)))))) | -36.9 | 50.5
22 | GATCTGTTGGCAGATC ((((((....)))))) | -40.3 | 54.2
23 | GATCTTAAACAAGATC ((((((....)))))) | -24.9 | 38.7
24 | GATCTTAACGAAGATC ((((((....)))))) | -29.9 | 40

Row | Sequence | folding enthalpy [1] [kcal/mol] | Tm [2] [°C]
25 | GATCTTAAGGAAGATC ((((((....)))))) | -23.1 | 39.1
26 | GATCTTAAGTAAGATC ((((((....)))))) | -25.5 | 42.8
27 | GATCTTAATTAAGATC ((((((....)))))) | -32.1 | 44.7
28 | GATCTTACAGAAGATC ((((((....)))))) | -31.8 | 38.4
29 | GATCTTACCAAAGATC ((((((....)))))) | -34.6 | 44.5
30 | GATCTTACTGAAGATC ((((((....)))))) | -26.9 | 42.2
31 | GATCTTAGACAAGATC ((((((....)))))) | -30.2 | 37.3
32 | GATCTTAGGAAAGATC ((((((....)))))) | -26.5 | 38.6
33 | GATCTTAGGAAGATC ((((((...)))))) | -30.5 | 43.3
34 | GATCTTAGTAAGATC ((((((...)))))) | -27.6 | 42.5
35 | GATCTTATAAAGATC ((((((...)))))) | -29.4 | 44
36 | GATCTTATAGAAGATC ((((((....)))))) | -30 | 39.5
37 | GATCTTATTAAAGATC ((((((....)))))) | -30.7 | 42.8
38 | GATCTTATTAAGATC ((((((...)))))) | -34 | 45
39 | GATCTTCAGAAAGATC ((((((....)))))) | -29.7 | 41.7
40 | GATCTTCAGCAAGATC ((((((....)))))) | -24.6 | 38.9
41 | GATCTTCAGTAAGATC ((((((....)))))) | -30.6 | 40.7
42 | GATCTTCATTAAGATC ((((((....)))))) | -35.4 | 41.5
43 | GATCTTCCAAAAGATC ((((((....)))))) | -32 | 41.7
44 | GATCTTCCTAAAGATC ((((((....)))))) | -31.7 | 43.7
45 | GATCTTCCTGAAGATC ((((((....)))))) | -39.8 | 51.2
46 | GATCTTCCTTAAGATC ((((((....)))))) | -27.8 | 42.1
47 | GATCTTCGACAAGATC ((((((....)))))) | -26.7 | 38.6
48 | GATCTTCGAGAAGATC ((((((....)))))) | -42 | 50.8

Row | Sequence | folding enthalpy [1] [kcal/mol] | Tm [2] [°C]
49 | GATCTTCGATAAGATC ((((((....)))))) | -24.7 | 40.2
50 | GATCTTCGCCAAGATC ((((((....)))))) | -33.7 | 42
51 | GATCTTCGGGAAGATC ((((((....)))))) | -36.2 | 49.5
52 | GATCTTCGGTAAGATC ((((((....)))))) | -34 | 41.3
53 | GATCTTCTCAAAGATC ((((((....)))))) | -33.4 | 45.2
54 | GATCTTCTCCAAGATC ((((((....)))))) | -29.8 | 41.1
55 | GATCTTCTCGAAGATC ((((((....)))))) | -39 | 51.8
56 | GATCTTCTTCAAGATC ((((((....)))))) | -27.7 | 43.5
57 | GATCTTCTTGAAGATC ((((((....)))))) | -48 | 54
58 | GATCTTGACAAGATC ((((((...)))))) | -38.6 | 46.1
59 | GATCTTGACCAAGATC ((((((....)))))) | -38.3 | 49.3
60 | GATCTTGACTAAGATC ((((((....)))))) | -44 | 49
61 | GATCTTGAGCAAGATC ((((((....)))))) | -33.5 | 44.4
62 | GATCTTGCCGAAGATC ((((((....)))))) | -28.1 | 46.1
63 | GATCTTGCGAAGATC ((((((...)))))) | -23.7 | 42.8
64 | GATCTTGGAAACAAGATC (((((((....))))))) | -42.3 | 55.9
65 | GATCTTGGTGAAGATC ((((((....)))))) | -27.2 | 45.4
66 | GATCTTGTCGAAGATC ((((((....)))))) | -27.4 | 46.4
67 | GATCTTGTCTAAGATC ((((((....)))))) | -40.6 | 48.4
68 | GATCTTGTGAAAGATC ((((((....)))))) | -37.3 | 51.2
69 | GATCTTTAATAAGATC ((((((....)))))) | -31.1 | 40.9
70 | GATCTTTATAAAGATC ((((((....)))))) | -38.4 | 45.5
71 | GATCTTTCACAAGATC ((((((....)))))) | -30.5 | 43.1
72 | GATCTTTCCCAAGATC ((((((....)))))) | -33.4 | 42.6

Reference: the array DNA melting data of Ke et al. (doi:10.1101/2024.01.08.574731)
